Values after ≈ are worked out from the molar mass of the structure shown. Active and inactive are the calls of the source. The rule behind the calls is not given here.
What was measured:
Cryptococcus neoformans = test: Antimicrobial activity against Cryptococcus neoformans ATCC 90112 at 64 ug/ml by broth microdilution assay; format: functional, organism-based
How it was run: (§1)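 Broth microdilution susceptibility testing following NCCLS approved standards: M27-A (yeast method) and M7-A4. Each compound was tested at a single concentration of 64 μg/ml for growth inhibition of the listed strains: S. maltophilia ATCC 13637, M. luteus Presque Isle 456, S. aureus ATCC 29213, E. coli ATCC 25922, E. cloacae ATCC 13047, E. faecalis ATCC 29212, C. albicans ATCC 90028 and C. neoformans ATCC 90112.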

Enterobacter cloacae = test: Antimicrobial activity against Enterobacter cloacae ATCC 13047 at 64 ug/ml by broth microdilution assay; format: functional, organism-based; how it was run: as §1
Staphylococcus aureus = test: Antimicrobial activity against Staphylococcus aureus ATCC 29213 at 64 ug/ml by broth microdilution assay; format: functional, organism-based; how it was run: as §1
[1] = test system: Stenotrophomonas maltophilia; test: Antimicrobial activity against Stenotrophomonas maltophilia ATCC 13637 at 64 ug/ml by broth microdilution assay; format: functional, organism-based; how it was run: as §1
Micrococcus luteus = test: Antimicrobial activity against Micrococcus luteus Presque Isle 456 at 64 ug/ml by broth microdilution assay; format: functional, organism-based; how it was run: as §1
Escherichia coli = test: Antimicrobial activity against Escherichia coli ATCC 25922 at 64 ug/ml by broth microdilution assay; format: functional, organism-based; how it was run: as §1
Enterococcus faecalis = test: Antimicrobial activity against Enterococcus faecalis ATCC 29212 at 64 ug/ml by broth microdilution assay; format: functional, organism-based; how it was run: as §1
Candida albicans = test: Antimicrobial activity against Candida albicans ATCC 90028 at 64 ug/ml by broth microdilution assay; format: functional, organism-based; how it was run: as §1
P388 = test: Antitumor activity against mouse P388 cells after 48 hrs by Sulforhodamine B; format: functional; conditions: P388, 48 h, read-out: ED50 (the source's name)

SMILES	Activity (Cryptococcus neoformans)	Activity (Enterobacter cloacae)	Activity (Staphylococcus aureus)	Activity [1]	Activity (Micrococcus luteus)	Activity (Escherichia coli)	Activity (Enterococcus faecalis)	Activity (Candida albicans)	EC50 (P388) [µg/mL]
C=C1[C@H](O)[C@H]2C[C@](C)(CO)CC2=C(C)C12CC2	inactive	inactive	inactive	inactive	inactive	inactive	inactive	inactive	
C/C(C=O)=C1/CC[C@@]1(C)[C@@H]1C[C@](C)(CO)C[C@H]1O	inactive	inactive	inactive	inactive	inactive	inactive	inactive	inactive	5.3 (≈ 21 µM)
CC1(C)C[C@H]2[C@H](O)C(CO)=C3[C@H](O)C[C@]3(C)[C@H]2C1	inactive	inactive	inactive	inactive	inactive	inactive	inactive	inactive	
